Laboratory results as given in paper PMC10074403 (Chemical Science, 2023).

What was measured:
[1] = tested on: A2780 cells; assay: Intracellular EdU release from PE NPs; format: cell-based, human; details: 10 μM EdU equiv., 6 h with PE NPs (1 h with EdU), azide-488
Summary of the method: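 Human ovarian adenocarcinoma A2780 cells are treated with nanoparticles of mutual prodrugs built with the nucleoside analog EdU as a gemcitabine surrogate, or with free EdU; nanoparticle exposure is 6 h. EdU incorporated into DNA is detected by click reaction with azide-488. Images show green overlap with blue-stained nuclei (cyan) to indicate nuclear EdU incorporation.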

[2] = tested on: A549 human lung adenocarcinoma xenografts; assay: In vivo anticancer efficacy in A549 xenografts; design: species or system female BALB/c nude mice; details: PTX 20 mg kg−1 equiv., Gem 6.4 mg kg−1, i.v. on days 0, 3, 6; n = 5

SMILES | Distribution of green fluorescence (EdU incorporation into nuclei) [1] | A549 tumor growth (relative tumor size) [2]
C#Cc1cn([C@H]2C[C@H](O)[C@@H](CO)O2)c(=O)[nH]c1=O [EdU, 5-ethynyl-2′-deoxyuridine] | centralized in the area of the nucleus | –
Nc1ccn([C@@H]2O[C@H](CO)[C@@H](O)C2(F)F)c(=O)n1 [Gem, gemcitabine] | – | failed to effectively suppress tumor growth
